A selection: hits, their analogues and other compounds. The true share with any hit is near 4.2%.
Rad51 HR inh: human RAD51 strand exchange inhibitors, primary screen, biochemical, fluorescence. DNA repair protein RAD51 homolog 1 (Homo sapiens), Q06609. hRad51 DNA strand exchange, fluorescence dequenching. inhibition, % at 10 µM. 200,000 compounds, 0.085% hits. AID 1385, 2008;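 active = inhibition above 40% at the single screening dose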;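 note: 0% = DMSO control wells and 100% = blanks with heterologous ssDNA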
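Test system: preformed human Rad51 ssDNA filaments; also added: Donor/quencher-labelled 47-bp dsDNA substrate; doses: 10 µM final, single point; times: 37 °C 15-min filament assembly, 30-min compound preincubation, 15-min exchange; detection: FRET fluorescence dequenching, excitation 485 nm, emission 520 nm; read-out basis: Fluorescence-based percent inhibition, control- and blank-normalised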
SKKanGAS inh: S. pyogenes SKKanGAS growth inhibitors in kanamycin, primary screen, streptokinase expression inhibitor project, SKKanGAS strain, BacTiter-Glo luminescence; 6 h; inhibition, % at 7.5 µM; 300,000 compounds, 1.3% hits; AID 1662, 2009;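 active = mean replicate score, as percent of positive control median, at least 50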;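 note: strain carries kanamycin resistance gene driven by streptokinase promoter and grows in 40 µg/ml kanamycin; loss of luminescence reflects streptokinase promoter inhibition or plain growth inhibition; 0% = median of DMSO wells and 100% = positive control at its reference dose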
Cl transport mod: KCC2 cotransporter modulators, thallium flux, primary screen, cell-based, HEK293 KCC2, FluoZin-2 fluorescence, MLSMR; 190,000 compounds, 2.2% hits; Solute carrier family 12 member 5 (Homo sapiens), Q9H2X9; KCC2 cells, thallium flux FluoZin-2 fluorescence; AID 1456, 2008; B-score of Tl+ flux slope (higher = more flux/activation; lower = inhibition) at 10 µM;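 active = thallium flux slope and its plate-corrected score both differing from the plate sample mean at a set confidence after two filtering rounds, in either direction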;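 note: slope of fluorescence scaled to starting intensity during 10 to 20 s after thallium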
Autophagy mod: autophagy modulators in MEF cells, primary screen, imaging, high-content, MEF GFP-LC3. 190,000 compounds, 0.98% hits. calls only at 10 µM (by protocol). MEF GFP-LC3 puncta imaging; test concentration mostly 10 µM;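 active = percentage of spot-positive cells more than 3 SD above its plate mean, without a fluorescence outlier flag or 80% toxicity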;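 note: spot-positive cell cutoff set from DMSO-treated cells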
Ins promoter up: insulin promoter activators in MIN6 cells, imaging, high-content screening, mouse beta cells; MIN6 insulin promoter-GFP reporter; stronger effect = higher value; 190,000 compounds, 0.3% hits; z-score at 5 µM;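 active = z-score above 3 at 5 µM with at least 500 cells counted in the well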
WT yeast gro inh: growth inhibition of WT strain, primary screen, mitochondrial fusion inhibitor project, WT and mutant strains, chemical genetic; AID 1362, 2008; 190,000 compounds, 2.1% hits; mitochondrial fusion phenotypic screen; inhibition, % at 10 µM; in the data active = inhibition above about 58%; tested in S. cerevisiae
Active calls of the source: *; i = inactive; . = not tested or not shown; + = active, no number.

SMILES	Rad51 HR inh	SKKanGAS inh	Cl transport mod	Autophagy mod	Ins promoter up	WT yeast gro inh
CNC(=S)N1N=C(c2ccc(C)cc2)CC1c1ccc(Br)cc1 (centres undefined)	2.3	23.5	-0.0118	i	0.34	58.3*
COc1ccc(NCc2nnc(SCc3ccc(Cl)cc3)n2-c2ccccc2)cc1	.	27.6	-1.62	i	0.53	31.7
O=C(N1CCCCC1)N1CCN(C(c2ccccc2)c2ccccc2)CC1	10.7	-5.3	0.638	i	.	40.7
FC(F)Sc1ccc(NC(=S)NCC2CCCCC2)cc1	0.9	25.3	-1.45	i	-1.65	78.5*
Cc1ccc(CNC(=O)C(C)C2Sc3ccccc3NC2=O)cc1 (centres undefined)	.	-7.3	-0.837	.	0.25	.
COC(=O)NCC(C)OC(=O)Nc1cccc(Cl)c1 (centres undefined)	.	-4.5	0.524	i	-0.03	1.0
COc1ccccc1N1CCN(C(=O)/C=C/c2c(Cl)nc3ccccn23)CC1	.	68.6*	-0.49	i	-0.19	18.2
CCCNC(=O)[C@@H]1CCCN1C(=O)[C@@H]1Cc2ccccc2CN1	.	-6.6	.	.	.	.
O=C(c1nn2cccnc2c1Cl)N1CCN(c2ccccc2)CC1	0.2	.	0.407	+	0.21	-5.9
O=[N+]([O-])c1ccc(Oc2cccc(F)c2)c2ccncc12	-20.8	10.4	.	+	-0.22	22.4
O=C(C1=C[C@H](c2csc3ccccc23)C[C@H](OCc2ccc(CO)cc2)O1)N1CCN(Cc2ccccc2)CC1	0.4	32.6	-0.495	i	-0.45	96.6*
COc1ccc(-c2oc(NC(=O)CSc3ncn[nH]3)c(C#N)c2-c2ccc(OC)cc2)cc1	4.6	70.0*	0.0203	i	-0.29	1.2
CC(Oc1cccc(Cl)c1)C(=O)Nc1ccccc1C(=O)N1CCCCC1 (centres undefined)	.	-4.5	.	.	.	.
O=c1cc(N2CCCCC2)c(-c2ccccc2)nn1Cc1c(Cl)cccc1Cl	3.9	107.1*	-1.01	i	.	89.2*
CC(=O)N/N=C/c1cc(C(C)C)cc(/C=N/NC(C)=O)c1O	-33.0	-7.0	5.71*	i	0.17	9.3
O=C(Cc1coc(-c2ccc(F)cc2)n1)NCc1ccccc1	-2.2	-17.5	-2.6*	i	-0.28	-4.3
CC(=O)Nc1ccc(NC(=S)NC(=O)c2cc3ccccc3o2)cc1	3.8	-6.1	0.101	i	0.07	15.3
C/C(=N\Nc1nc(N2CCCCCC2)nc(N2CCCCCC2)n1)c1ccccc1	37.2	58.9*	0.733	i	-0.29	65.0*
COC(=O)C1C(c2ccc(OC)cc2)C(C(=O)OC)S(=O)(=O)C(CCN2CCCCC2)S1(=O)=O (centres undefined)	-4.0	-2.2	-0.0335	i	-0.09	-2.0
O=C(c1ccc(Cl)c(Cl)c1)N1CCN(c2ccccn2)CC1	.	-1.6	.	.	.	.
CCCCCOCC1CC(C/C(C)=N/Nc2nc(-c3ccccc3)cs2)C(=O)O1 (centres undefined)	62.3*	16.1	.	i	.	-0.4
CCOc1ccccc1NC(=O)CSc1nnc(CNC(=O)c2c(F)cccc2Cl)o1	.	-0.5	.	.	.	.
C[C@H]1[C@H](C)CC[C@]2(C)CC[C@]3(C)C(=CC[C@@H]4[C@@]5(C)CC[C@@H](O)[C@](C)(C(=O)O)[C@@H]5CC[C@]43C)[C@H]12	3.3	101.5*	-0.0116	.	1.4	.
COc1ccccc1NS(=O)(=O)c1cc(NC(=S)NCC2CCCO2)ccc1C (centres undefined)	17.6	55.5*	0.123	i	.	2.3
Cc1ccc(OCCSc2nc(NC(C)C)nc(NC(C)C)n2)cc1	.	71.6*	-0.196	i	-0.97	71.9*
O=S(=O)(NCCSCc1ccc(Cl)cc1Cl)c1ccc2c(c1)OCCO2	-5.5	-9.5	-0.143	i	-0.25	72.5*
Cc1c(C(=O)OC2CCCC2)[nH]c2c1C(=O)CC(c1ccco1)C2 (centres undefined)	1.6	6.3	0.338	+	1.13	-1.2
CC1CN(Cc2ccccc2)c2ccccc2NC1=S (centres undefined)	.	0.5	-0.119	i	0.58	67.4*
Nc1nc(SCc2ccc(Cl)cc2Cl)nc2nc3c(cc12)CCCC3	-20.1	11.8	-2.05	+	0.64	22.6

Source: PubChem
